Experimental findings from ChEMBL document CHEMBL1641520, “Design, synthesis, and biological evaluation of novel water-soluble N-mustards as potential anticancer agents” (Bioorg Med Chem, 2011) are described below.

Molecules are shown by their SMILES. pIC50: −log10 of the molar value. The source made the active and inactive calls. No cut-off for these calls is given here.

The subject of data set [1] is MCF7. The data set can be described thus: Cytotoxicity against human MCF7 cells after 72 hrs by alamar blue assay. The note with it: MCF7, 72 h. Format: functional, cell-based. Summed up: (§1)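 H1299, PC3, CL1-0, CL1-5 and MCF-7 cells exposed to compound for 72 h. Alamar blue added, then 6 h at 37 °C; absorbance at 570 and 600 nm. IC50 from median-effect analysis of dose-effect data at six or seven concentrations.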

Data set [2] deals with PC-3. The experiment in a line: Cytotoxicity against human PC3 cells after 72 hrs by alamar blue assay. Format: functional, cell-based. Particulars: PC-3, 72 h. Summed up:
as §1
On the technique in general: Alamar Blue is a resazurin reagent that responds to reducing activity.

Data set [3] relates to HCT-116. The experiment in a line: Cytotoxicity against human HCT116 cells after 72 hrs by SRB assay. Format: functional, cell-based. The note with it: HCT-116, 72 h. The method, boiled down:
(§2)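 MX-1 breast and HCT-116 colon carcinoma cells exposed to compound for 72 h; growth measured by sulforhodamine B assay. IC50 from median-effect analysis of dose-effect data at six or seven concentrations.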
On the technique in general: The SRB assay estimates cell density from bound dye.

Data set [4] relates to CCRF-CEM. The data set can be described thus: Cytotoxicity against vinblastine-resistant human CCRF-CEM cells after 72 hrs by XTT assay. Format: functional, cell-based. The method, boiled down: (§3)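 CCRF-CEM leukemia cells and their taxol- or vinblastine-resistant sublines given compound for 72 h. XTT read-out: after phenazine methosulfate–XTT, 6 h at 37 °C, absorbance at 450 and 630 nm. IC50 from median-effect analysis of dose-effect data at six or seven concentrations.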
In general terms: Tetrazolium assays rely on reduction of a dye to a coloured formazan, in cell work by metabolically active cells.

Data set [5] in a line: Cytotoxicity against human CL1-5 cells after 72 hrs by alamar blue assay. The data set is classed as functional, cell-based. Particulars: CL1-5, 72 h. The method, boiled down:
as §1

The nature of data set [6]: Cytotoxicity against human H1299 cells after 72 hrs by alamar blue assay. Format: functional, cell-based. Particulars: NCI-H1299, 72 h. Summed up:
as §1

For data set [7], the system named is CCRF-CEM. The experiment in a line: Cytotoxicity against taxol-resistant human CCRF-CEM cells after 72 hrs by XTT assay. The data set is classed as functional, cell-based. Summed up: as §3
In data set [8] the test system is CCRF-CEM. The data set can be described thus: Selectivity ratio of IC50 for vinblastine-resistant human CCRF-CEM cells to IC50 for human CCRF-CEM cells. The data set is classed as functional.
The test system of data set [9] is MX1. The experiment in a line: Cytotoxicity against human MX1 cells after 72 hrs by SRB assay. Format: functional, cell-based. Particulars: MX1, 72 h. The method, boiled down: as §2
In data set [10] the test system is Nucleic Acid. The experiment in a line: Binding affinity to Escherichia coli plasmid EGFP-N1 DNA at 1 to 10 uM after 22 hrs by alkaline agarose gel shift assay. Format: nucleic-acid assay. The method, boiled down: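 Purified pEGFP-N1 plasmid DNA (1500 ng) incubated with compound (1–20 µM) in 3 mM NaCl/1 mM sodium phosphate pH 7.4/1 mM EDTA for 2 h at 37 °C. Linearized with BamHI, ethanol-precipitated, denatured in 0.5 N NaOH-10 mM EDTA. Run on 0.8% alkaline agarose gel at 4 °C, 18 V for 22 h. Ethidium bromide stain; cross-linked double-stranded DNA scored against single-stranded DNA.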

Data set [11] relates to CCRF-CEM. The data set can be described thus: Cytotoxicity against human CCRF-CEM cells after 72 hrs by XTT assay. Format: functional, cell-based. The method, boiled down:
as §3

The nature of data set [12]: Cytotoxicity against human CL1-0 cells after 72 hrs by alamar blue assay. Format: functional, cell-based. Particulars: CL1-0, 72 h. Summed up: as §1
Data set [13] deals with CCRF-CEM. The experiment in a line: Selectivity ratio of IC50 for taxol-resistant human CCRF-CEM cells to IC50 for human CCRF-CEM cells. The data set is classed as functional.
Data set [14] relates to U-87MG ATCC. The note with it: Homo sapiens, 80 mg/kg.
Data set [15] is described as follows: Cell cycle arrest in human H1299 cells assessed as accumulation at G2/M phase at 5 uM after 24 hrs by propidium iodide staining-based flow cytometry. The data set is classed as functional. Particulars: NCI-H1299. The method, boiled down: (§4)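 H1299 non-small cell lung carcinoma cells exposed to compound for 24 h. Attached cells trypsinized, PBS-washed, fixed in ice-cold 70% ethanol for 30 min. Stained with 4 µg/ml propidium iodide in PBS with 1% Triton X-100 and 0.1 mg/ml RNase A. Analyzed by flow cytometry; phase percentages taken from DNA histograms.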

Data set [16] is described as follows: Cell cycle arrest in human H1299 cells assessed as accumulation at G2/M phase at 10 uM after 24 hrs by propidium iodide staining-based flow cytometry. Format: functional. Particulars: NCI-H1299. The method, boiled down: as §4
Data set [17] in a line: Steady state clearance in Sprague-Dawley rat at 1 mg/kg, iv up to 24 hrs by LC-MS/MS analysis. The data set is classed as ADME, organism-based. Also noted: dose 1 mg/kg, route intravenous. Particulars: in vivo, read-out: CLss.
The test system of data set [18] is HCT-116. The data set can be described thus: Anticancer activity against human HCT116 cells xenografted in athymic mouse assessed as tumor suppression at 30 mg/kg, iv Q2D for 5 days. Format: functional. The note with it: HCT-116, 120 h. The method, boiled down:
(§5)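 Athymic nu/nu nude mice (male, ≥6 weeks, 20–24 g) carrying human tumor xenografts; dosing iv via tail vein, Q2D, in vehicle of DMSO/Tween 80/saline (50:40:160 µL). Dose level is the maximal tolerated dose determined beforehand. Tumor volume by caliper (length × width × height or width). Body weight taken as total minus tumor weight (1 mm³ = 1 mg). n = 4–5 mice.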

The nature of data set [19]: Cell cycle arrest in human H1299 cells assessed as accumulation at G2/M phase at 2.5 uM after 24 hrs by propidium iodide staining-based flow cytometry. The note with it: NCI-H1299. The data set is classed as functional. Summed up:
as §4

A short description of data set [20]: Cell cycle arrest in human H1299 cells assessed as accumulation at sub-G1 phase at 2.5 uM after 24 hrs by propidium iodide staining-based flow cytometry. Format: functional. Particulars: NCI-H1299. Summed up: as §4
The nature of data set [21]: Cell cycle arrest in human H1299 cells assessed as accumulation at G1 phase at 5 uM after 24 hrs by propidium iodide staining-based flow cytometry. Format: functional. The note with it: NCI-H1299. Summed up:
as §4

The test system of data set [22] is U-87MG ATCC. The data set can be described thus: Anticancer activity against human U87MG cells xenografted in athymic mouse assessed as tumor suppression at 30 mg/kg, iv Q2D for 6 days. The data set is classed as functional, organism-based. The arrangement: dose 30 mg/kg. Summed up: as §5
Data set [23] can be described thus: Cell cycle arrest in human H1299 cells assessed as accumulation at sub-G1 phase at 5 uM after 24 hrs by propidium iodide staining-based flow cytometry. Format: functional. Particulars: NCI-H1299. The method, boiled down:
as §4

Data set [24] can be described thus: Mean residence time in Sprague-Dawley rat at 1 mg/kg, iv by LC-MS/MS analysis. The data set is classed as ADME, organism-based. The arrangement: dose 1 mg/kg, route intravenous. The note with it: in vivo.
For data set [25], the system named is PC-3. The data set can be described thus: Anticancer activity against human PC3 cells xenografted in athymic mouse assessed as tumor suppression at 30 mg/kg, iv Q2D for 4 days. The data set is classed as functional. The note with it: PC-3, 96 h. The method, boiled down: as §5
Data set [26] is described as follows: Cell cycle arrest in human H1299 cells assessed as accumulation at G1 phase at 10 uM after 24 hrs by propidium iodide staining-based flow cytometry. Format: functional. The note with it: NCI-H1299. Summed up:
as §4

A short description of data set [27]: Cell cycle arrest in human H1299 cells assessed as accumulation at S phase at 10 uM after 24 hrs by propidium iodide staining-based flow cytometry. The data set is classed as functional. The note with it: NCI-H1299. Summed up: as §4
Data set [28] can be described thus: Cell cycle arrest in human H1299 cells assessed as accumulation at S phase at 5 uM after 24 hrs by propidium iodide staining-based flow cytometry. The note with it: NCI-H1299. The data set is classed as functional. Summed up:
as §4

The subject of data set [29] is PC-3. The experiment in a line: Anticancer activity against human PC3 cells xenografted in athymic mouse assessed as tumor suppression at 40 mg/kg, iv Q2D for 3 days. The data set is classed as functional. Particulars: PC-3, 72 h. Summed up: as §5
Data set [30] is described as follows: Cell cycle arrest in human H1299 cells assessed as accumulation at sub-G1 phase at 10 uM after 24 hrs by propidium iodide staining-based flow cytometry. The note with it: NCI-H1299. The data set is classed as functional. The method, boiled down: as §4
Data set [31] has as its system MX1. The data set can be described thus: Anticancer activity against human MX1 cells xenografted in athymic mouse assessed as complete tumor remission at 30 mg/kg, iv Q2D for 5 days measured after 70 days of tumor implantation. The data set is classed as functional, organism-based. Also noted: dose 30 mg/kg. The method, boiled down:
as §5

Data set [32] is described as follows: Cell cycle arrest in human H1299 cells assessed as accumulation at S phase at 2.5 uM after 24 hrs by propidium iodide staining-based flow cytometry. The data set is classed as functional. The note with it: NCI-H1299. Summed up: as §4
A short description of data set [33]: Cell cycle arrest in human H1299 cells assessed as accumulation at G1 phase at 2.5 uM after 24 hrs by propidium iodide staining-based flow cytometry. Particulars: NCI-H1299. The data set is classed as functional. Summed up: as §4

`Cl.O=C(Nc1ccc(N(CCCl)CCCl)cc1)Nc1cccc(C(=O)NCCN2CCCCC2)c1`: the pIC50 in data set [1] is 5.93; in data set [2] it was 5.77; in data set [3], 6.51; in [4], 4.98; in data set [5] it was 5.33; in [6], 5.21. Also, the pIC50 was 5.34 in [7], 6.14 in [9], 6.57 in data set [11] and 5.06 in data set [12]. Besides, the “Ratio IC50” value in [8] turned out to be 43.7; in data set [13], 17. Also, the result in [10] was Active.
Consider `Cl.O=C(Nc1ccc(OCCN2CCCCC2)cc1)Nc1ccc(N(CCCl)CCCl)cc1`, for which the pIC50 in data set [1] was 5.91; in [2], 6.03; in data set [3], 6.57; in [4], 6.14; in data set [5], 5.32; in data set [6], 5.74. Besides, the negative logarithm of the IC50 (pIC50) in data set [7] was 6.30; in data set [9], 6.82; in data set [11], 6.92; in data set [12] it was 5.54. Also, the “Ratio IC50” value in [8] was 7.47; in data set [13] it was 4.02. Moreover, the result in data set [10] was Active.
In the case of `O=P1(N(CCCl)CCCl)NCCCO1` (centres undefined), the inhibition result in data set [14] was “Active”.
As for `CN(C)CCNC(=O)c1cccc(NC(=O)Nc2ccc(N(CCCl)CCCl)cc2)c1.Cl`, the pIC50 in data set [1] was 6.20; in data set [2], 5.73; in [3], 6.16; in [4] it was 6.10; in data set [5] it was 5.22; in data set [6] it was 4.98. Also, the pIC50 was 5.91 in data set [7], 6.24 in data set [9], 6.89 in data set [11] and 4.84 in [12]. Besides, the Activity is 60.8% in [15]; 62.3% in data set [16]; 55.9% in data set [19]; 20% in data set [20]; 10.7% in data set [21]; 19.7% in [23]. In addition, the Activity worked out at 6.5% in [26]; 5.2% in [27]; 8.8% in data set [28]; 26% in data set [30]; 1.8% in data set [32]; 2.3% in data set [33]. Further, the clearance in data set [17] is 18 mL/min/kg. Further, the results for the inhibition in vivo at 30 mg/kg in data set [18] and in data set [25] were more than 95% and more than 99%, respectively. Besides, the inhibition entry in [22] and in data set [31] was “Active” in each case. Further, in data set [24], the MRT was determined as 6.6 min. The results for the “Ratio IC50” value in [8] and in data set [13] were 6.2 and 9.4, respectively. Moreover, the inhibition in vivo at 40 mg/kg in [29] is more than 99%. The result in data set [10] was Active.

A word on the pIC50: it is the IC50 on a negative log10 scale, so that one unit is a factor of ten. High values mean a small IC50, low ones a large IC50. A word on the inhibition in vivo: it is the drop in the measured response relative to a control, in per cent. In general, MRT refers to a mean duration of stay, worked out from the concentration-time curve.
